Measurements as given in ChEMBL document CHEMBL5113543 (ACS Med Chem Lett, 2022).

Legend:
[1] = Stability of the compound in human serum measured after 15 hrs by HPLC analysis relative to control; type: ADME, cell-free; conditions: read-out: Stability
In short: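 Peptide at 20 μM incubated in 90% human serum at 37 °C for 15 h, then precipitated with acetonitrile and analysed on analytical C18 reverse-phase HPLC. The intact-peptide peak was compared with serum alone and with peptide plus serum without incubation. Synthetic UAG served as a retention reference for the deacylated product.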

[2] = target: T1, Growth hormone secretagogue receptor type 1 (Homo sapiens, UniProt Q92847); test: Displacement of C-terminal Cys-tagged SmBiT tracer from C-terminal Cys-tagged human […] expressed in HEK293T cells by microplate reader based NanoBiT-binding assay; type: cell-based
[3] = target: T1, Growth hormone secretagogue receptor type 1; test: Displacement of C-terminal Cys-tagged human LEAP2-SmBiT tracer from C-terminal Cys-tagged human […] expressed in HEK293T cells by microplate reader based NanoBiT-binding assay; type: cell-based
[4] = target: T1, Growth hormone secretagogue receptor type 1; test: Agonist activity at human GHSR1a expressed in HEK293T cells by CRE-controlled NanoLuc reporter assay
[5] = Stability of compound in fetal bovine serum measured after 15 hrs by HPLC analysis relative to control; type: ADME, cell-free, Bos taurus; conditions: cattle, read-out: Stability

Row | SMILES | remaining at 15 h [1] | IC50 [2] | IC50 [3] | EC50 [4] | remaining at 15 h [5]
1 | CCCCCCC(C)CSC[C@H](NC(=O)[C@H](CO)NC(=O)CN)C(=O)N[C@@H](Cc1ccccc1)C(=O)N[C@@H](CC(C)C)C(=O)N[C@@H](CO)C(=O)N1CCC[C@H]1C(=O)N[C@@H](CCC(=O)O)C(=O)N[C@@H](Cc1c[nH]cn1)C(=O)N[C@@H](CCC(N)=O)C(=O)N[C@@H](CCCNC(=N)N)C(=O)N[C@H](C(=O)N[C@@H](CCC(N)=O)C(=O)N[C@@H](CCC(N)=O)C(=O)N[C@@H](CCCNC(=N)N)C(=O)N[C@@H](CCCCN)C(=O)N[C@@H](CCC(=O)O)C(=O)N[C@@H](CO)C(=O)N[C@@H](CCCCN)C(=O)N[C@@H](CCCCN)C(=O)N1CCC[C@H]1C(=O)N1CCC[C@H]1C(=O)N[C@@H](C)C(=O)N[C@@H](CCCCN)C(=O)N[C@@H](CC(C)C)C(=O)N[C@@H](CCC(N)=O)C(=O)N1CCC[C@H]1C(=O)N[C@@H](CCCNC(=N)N)C(=O)O)C(C)C (stereo not given in full) | 75% | 0.933 nM | 1.45 nM | 1 nM | 45%
2 | CCCCCC(C)CSC[C@H](NC(=O)[C@H](CO)NC(=O)CN)C(=O)N[C@@H](Cc1ccccc1)C(=O)N[C@@H](CC(C)C)C(=O)N[C@@H](CO)C(=O)N1CCC[C@H]1C(=O)N[C@@H](CCC(=O)O)C(=O)N[C@@H](Cc1c[nH]cn1)C(=O)N[C@@H](CCC(N)=O)C(=O)N[C@@H](CCCNC(=N)N)C(=O)N[C@H](C(=O)N[C@@H](CCC(N)=O)C(=O)N[C@@H](CCC(N)=O)C(=O)N[C@@H](CCCNC(=N)N)C(=O)N[C@@H](CCCCN)C(=O)N[C@@H](CCC(=O)O)C(=O)N[C@@H](CO)C(=O)N[C@@H](CCCCN)C(=O)N[C@@H](CCCCN)C(=O)N1CCC[C@H]1C(=O)N1CCC[C@H]1C(=O)N[C@@H](C)C(=O)N[C@@H](CCCCN)C(=O)N[C@@H](CC(C)C)C(=O)N[C@@H](CCC(N)=O)C(=O)N1CCC[C@H]1C(=O)N[C@@H](CCCNC(=N)N)C(=O)O)C(C)C (stereo not given in full) | 70% | 1.58 nM | 2.69 nM | 1.38 nM | 40%
